Compound activity as filed in PubChem BioAssay.
UPR CHOP act = activators of apoptotic arm of unfolded protein response (CHOP); CHO-CHOP luciferase reporter, UPR activation, luminescence; percent of tunicamycin response over DMSO baseline; activation, % at 10 µM; 330,000 tested, 0.34% active;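 active means at 10 µM dose, activation of 40% or more, normalized to positive control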
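System: CHO-CHOP luciferase reporter cell line; amount: 500 cells/well; buffer or medium: F12 medium containing 10% fetal bovine serum; incubation: 6 h compound exposure at 37 °C after overnight seeding; measured by: luciferase luminescence after 10 min with Steady-Glo reagent; evaluation: % reporter activation, DMSO baseline versus tunicamycin full activation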
p97 inhibitor = blocks human p97 ATPase activity; inhibition, % at 8 µM; 220,000 tested, 0.42% active; P55072; recombinant p97 ATPase, Kinase-Glo ATP luminescence, 3 h; in the data active means inhibition above about 15%
Target sequence (P55072 whole entry, looked up): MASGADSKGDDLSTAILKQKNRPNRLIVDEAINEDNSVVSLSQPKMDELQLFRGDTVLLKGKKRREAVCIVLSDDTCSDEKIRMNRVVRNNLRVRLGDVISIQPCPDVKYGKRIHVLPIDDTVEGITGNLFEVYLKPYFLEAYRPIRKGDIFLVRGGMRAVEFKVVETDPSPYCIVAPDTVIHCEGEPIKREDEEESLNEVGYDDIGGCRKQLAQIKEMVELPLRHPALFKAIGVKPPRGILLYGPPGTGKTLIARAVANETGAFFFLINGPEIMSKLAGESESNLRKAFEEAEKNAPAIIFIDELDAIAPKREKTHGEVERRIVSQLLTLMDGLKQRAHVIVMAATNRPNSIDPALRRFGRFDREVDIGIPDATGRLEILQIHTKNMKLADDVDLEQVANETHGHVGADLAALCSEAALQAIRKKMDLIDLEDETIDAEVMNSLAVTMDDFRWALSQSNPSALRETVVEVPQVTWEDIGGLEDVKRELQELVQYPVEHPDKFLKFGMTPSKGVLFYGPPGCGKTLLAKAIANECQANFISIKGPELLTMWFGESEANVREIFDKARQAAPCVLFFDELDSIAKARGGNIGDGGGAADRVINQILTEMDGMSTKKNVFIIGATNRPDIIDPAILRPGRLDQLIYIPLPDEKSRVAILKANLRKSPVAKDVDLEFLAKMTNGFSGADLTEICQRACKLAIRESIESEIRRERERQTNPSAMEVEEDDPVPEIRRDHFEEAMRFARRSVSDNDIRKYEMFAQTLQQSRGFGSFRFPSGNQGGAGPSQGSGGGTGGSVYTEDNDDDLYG
NS3 helicase inh = blocks Hepatitis C virus NS3 helicase unwinding; NS3 helicase DNA unwinding, Cy5 molecular beacon fluorescence; AID 1800; 290,000 tested, 0.56% active; inhibition, % at 10.9 µM;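 active means inhibition above the mean of all tested compounds plus 3 SD, set per campaign, cut at about 35% in these data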
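Assay system: hepatitis C virus NS3 helicase domain fragment enzyme. Also added: annealed dual-labelled DNA beacon duplex, ATP-started. Timing: 1 h reaction at 25 °C, ATP-initiated. Technique: Cy5 fluorescence at 0 and 60 min, beacon hairpin quenching. Evaluation: % inhibition of unwinding. Replication: one well per compound.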
PfM18AAP inh = PfM18AAP enzyme inhibition; recombinant PfM18AAP, H-Glu-NHMec fluorogenic cleavage; inhibition, % at 7.35 µM; 290,000 tested, 1.2% active;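 active means inhibition above the campaign mean inhibition over all tested compounds plus 3 SD, cut at about 28% in these data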
CHOP inh = inhibitors of CHOP induction in ER stress response | CHO-K1 CHOP-promoter luciferase, tunicamycin-induced, 15-18 h | inhibition, % at 10 µM | 220,000 tested, 3.8% active | AID 2732;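 active means compounds that reduced the stress-induced luciferase reporter signal by more than about 70% of percent inhibition, limit read from the data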
XBP1 UPR activ = adaptive UPR (XBP1) activation. 330,000 tested, 0.33% active. CHO-XBP1 luciferase reporter, IRE1-XBP1 UPR activation, luminescence; percent of tunicamycin response, DMSO as zero. activation, % at 20 µM;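 active means versus positive control, 20 µM dose yields 30% or more activation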
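Signal: luciferase luminescence; Assay system: CHO-XBP1 luciferase reporter cells; Amount: one thousand reporter cells per well; Dosing: 20 µM single concentration, DMSO 1%; Benchmarks: high control tunicamycin 10 µg/mL final, low control DMSO vehicle only; Schedule: 6 h compound exposure at 37 °C, 5% CO2; Evaluation: percent activation relative to tunicamycin reference.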
Numbers stand for hits; – = inactive; · = no result given; ! = a repeat was not active. This is a sample that favours compounds with a hit; in the whole collection about 4.5% have one here.

SMILES	UPR CHOP act	p97 inhibitor	NS3 helicase inh	PfM18AAP inh	CHOP inh	XBP1 UPR activ
S=C(NCc1ccc(Cl)cc1)Nc1ccc(Cl)cc1Cl	–	–	–	–	–	–
Cc1ccc(OCC(=O)NC(=S)Nc2ccc(Br)cn2)cc1	–	–	–	–	–	–
CC(=O)c1ccc(NC(=S)Nc2ccc(Br)c(Cl)c2)cc1	–	–	–	–	–	–
COc1cccc(CC(=O)OCC(=O)NCC(=O)Nc2cccc(C)c2C)c1	–	·	·	·	·	–
S=c1[nH]c(-c2ccccc2)cn1/N=C/c1cccc2ccccc12	–	–	–	–	–	–
Cc1cc(C)c(C)c(S(=O)(=O)NCc2ccc(C(=O)N3CCOCC3)cc2)c1C	–	·	–	–	·	–
Cc1ccccc1/C=N/Nc1nc2ccccc2[nH]1	–	–	–	–	–	–
Cc1ccc(N=Nc2c(N)[nH]n3c(=O)cc(-c4ccccc4)nc23)cc1	–	–	–	–	75	–
CC(=O)c1c(C)[nH]c(C(=O)OCC(=O)N(C)C)c1C	–	–	–	–	–	–
Cc1c(NC(=O)c2ccc3c(c2)OCO3)cccc1-c1nc2ccccc2o1	–	–	–	–	–	–
CCOc1cc(/C=C2\SC(=O)N(CC(=O)Nc3ccccc3F)C2=O)cc([N+](=O)[O-])c1O	–	–	–	–	93	–
O=C1NN(c2ccccc2)C(=O)/C1=C/c1ccc(-c2ccc(Cl)c(C(=O)O)c2)o1	·	–	–	–	–	·
COc1ccc(/C=C2\Oc3cc(OCC(=O)N4CC(O)C[C@H]4C(=O)O)ccc3C2=O)cc1OC (some centres not stated)	–	·	–	–	·	–
O=C(Nc1cc2c(oc1=O)CCCC2=O)c1ccccc1	–	–	–	–	76.1	–
CCOC(=O)C1=C(CSc2nc3ccccc3s2)NC(=O)NC1c1ccc(OC)cc1 (configuration not stated)	–	–	–	–	83.9	–
CNc1oc(/C=C/c2ccccc2)nc1C#N	–	–	–	33.9	–	–
Cc1ccc(Cn2ncc3c(N4CCN(c5ccc(C)cc5)CC4)ncnc32)cc1	–	–	–	–	–	–
Cc1cc(C)cc(-n2nnnc2SCC(=O)Nc2nc(-c3ccc(F)cc3)cs2)c1	–	–	–	–	89	–
COc1nc(C)ccc1-c1noc(-c2ccco2)n1	–	–	–	–	–	–
COc1ccc(C(=O)N2CCOC2CNC(=O)C(=O)NCCc2ccc(OC)c(OC)c2)cc1 (configuration not stated)	–	·	–	–	·	–
CC/C(=N\NC(=O)c1nnn(-c2nonc2N)c1-c1cccc(OC)c1)c1ccc(C)cc1	–	·	–	–	·	–
Cc1ccc2nc(NC(=O)c3cccc(-c4cc5ccccc5oc4=O)c3)sc2c1	–	–	–	–	–	122
Fc1cccc(/C=N/Nc2ncnc3nc[nH]c23)c1	–	–	–	30	–	–
O=C(COC(=O)CN1CCSC1=O)Nc1ccc(F)cc1Cl	–	·	·	·	·	–
COc1ccc(S(=O)(=O)N2CCN(C3CCCCCCC3)CC2)cc1	–	–	–	–	74!	–
SMILES	UPR CHOP act	p97 inhibitor	NS3 helicase inh	PfM18AAP inh	CHOP inh	XBP1 UPR activ
COC(=O)c1ccccc1NC(=S)NC(=O)c1cccc2ccccc12	–	34	–	–	–	–
Cc1ccccc1N1C(=O)C(Cl)=C(N2CCCCCC2)C1=O	–	–	–	–	80	–
COc1ccc(NC(=S)N2CCN(C(=O)c3ccco3)CC2)cc1OC	–	·	–	–	·	–
Cc1ccc(OCCN2CCN(c3ncnc4sc(C)c(C)c34)CC2)cc1	–	–	–	–	72	–
c1cnc2c(c1)ccc1cccnc12	–	–	–	–	74!	–
O=C(COC(=O)c1ccc(Cl)nc1)NC1CCCc2ccccc21 (configuration not stated)	–	·	·	·	·	–
O=C(CSc1nnc(CNC(=O)c2ccco2)o1)Nc1nc2ccccc2s1	–	–	–	29	–	–
CC(=O)N1N=C(c2ccc(C)cc2)OC1c1ccc(Br)cc1 (configuration not stated)	–	–	–	–	93.3	–
O=C(COc1ccc2c(-c3ccccc3)cc(=O)oc2c1)N[C@@H](Cc1c[nH]c2ccc(O)cc12)C(=O)O	–	·	–	–	·	–
O=C(CN1CCN(c2ccccc2)CC1)Nc1ccccc1C(F)(F)F	–	–	–	–	95	–
Cc1ccccc1-n1c(-c2ccco2)n[nH]c1=S	–	–	–	30	–	–
CCc1nnc(NC(=O)c2ccc(S(=O)(=O)N3CCCC(C)C3)cc2)s1 (configuration not stated)	–	·	–	–	·	–
Cn1cc(CNC(=O)c2cc(-c3ccccc3)nc3ccc(Br)cc23)cn1	–	–	–	–	–	–
CCOc1ccc(-n2cc(-c3ccccc3)c3c(N4CCOCC4)ncnc32)cc1	–	–	–	–	–	–
COc1cc(C)ccc1OCCOc1ccccc1Cl	–	–	–	–	76	–
O=C(Cc1ccc(Cl)cc1)N/N=C1\CCCc2ccccc21	–	–	–	–	–	–
COC(=O)c1c(-c2cc(OC)c(OC)c(OC)c2)c2ccc(OCc3ccccn3)cc2c(=O)n1-c1ccc(N)cc1	·	·	·	·	–	·
O=C(Nc1cc2c3c(c1)CC(=O)N3CCC2)c1ccccc1Br	–	·	·	·	·	–
O=C1CCC2S/C(=C/Nc3ccc(C(F)(F)F)cc3)C(=O)N12 (configuration not stated)	–	–	–	–	95	–
Cc1cccc(-n2ncc3c(N4CCC(C)CC4)ncnc32)c1	–	–	–	–	73	–
COc1cc(C(=O)Oc2cc(C)cc(C)c2)cc(OC)c1OC	–	–	–	–	–	–
Cc1cc(C)n(-c2nnc(C)n2/N=C/c2cc(Br)ccc2OCc2ccccc2)n1	–	–	–	–	91.8	–
CCOC(=O)CN(C(=O)CSc1nnc2c(n1)[nH]c1ccccc12)c1ccccc1	–	–	–	–	–	–
S=C(NCCSCc1ccccc1Cl)Nc1ccccc1	–	–	–	–	71	–
